Measurements as given in ChEMBL document CHEMBL1126585, “Effect of N-methyl substitution of the peptide bonds in luteinizing hormone-releasing hormone agonists” (J Med Chem, 1993).
Square brackets hold non-standard residues; d marks the D form. Peptide text beside a SMILES is read from it. pGlu = O=C1CC[C@@H](C(=O)O)N1

Tests used:
[1] = Clearance in rat after iv dose (100 ug/kg); format: ADME, organism-based; conditions: in vivo, 0.1 mg/kg
Outline: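 Castrate male rats given 100 μg/kg iv bolus; blood sampled over 6 h with EDTA anticoagulant. Plasma levels by RIA with antibody recognizing C-terminal Leu-Arg-Pro-NHEt or Leu-Arg-Pro-GlyNH₂ (rabbit antisera C-402 with [125I-Tyr⁵]leuprolide tracer, or 5328W with [125I-Tyr⁵,DLys⁶]LHRH). AUC by trapezoidal rule; whole-body clearance = dose/AUC, mL/min per kg.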

Rattus norvegicus [2] = species: Rattus norvegicus; assay: Intestinal stability against rat jejunum sac, activity is expressed as T1/2; format: functional
Outline: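 Rat jejunal sac in vitro; T1/2 taken as time, in min, for lumenal compound concentration to fall by 50%.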

Rattus norvegicus [3] = species: Rattus norvegicus; assay: Tested in vitro for LH release from cultured rat pituitary cells, activity is expressed as pD2 value; format: functional, Pituitary gland cell
Outline: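 Cultured rat pituitary cells; LH release measured across agonist concentrations; pD2 = negative log of agonist concentration giving 50% of maximal LH release.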

Row | clearance [1] | Compound | T1/2 (Rattus norvegicus [2]) | pD2 (Rattus norvegicus [3])
1 | 25.4 mL/min/kg | CCNC(=O)[C@@H]1CCCN1C(=O)[C@H](CCCN=C(N)N)NC(=O)[C@H](CC(C)C)NC(=O)[C@@H](CC(C)C)NC(=O)[C@H](Cc1ccc(O)cc1)NC(=O)[C@H](CO)NC(=O)[C@H](Cc1c[nH]c2ccccc12)NC(=O)[C@H](Cc1ccccc1)NC(=O)[C@@H]1CCC(=O)N1 ([pGlu]FWSY[dL]LRP-NHEt) | 2.2 min | 
2 | 4.32 mL/min/kg | CC(C)C[C@H](NC(=O)[C@@H](Cc1c[nH]c2ccccc12)NC(=O)[C@H](Cc1ccc(O)cc1)NC(=O)[C@H](CO)NC(=O)[C@H](Cc1c[nH]c2ccccc12)NC(=O)[C@H](Cc1c[nH]cn1)NC(=O)[C@@H]1CCC(=O)N1)C(=O)N[C@@H](CCCN=C(N)N)C(=O)N1CCC[C@H]1C(=O)N(C)CC(N)=O |  | 10.05
3 |  | CC(C)C[C@@H](C(=O)N[C@@H](CCCN=C(N)N)C(=O)N1CCC[C@H]1C(=O)NCC(N)=O)N(C)C(=O)[C@@H](Cc1ccc2ccccc2c1)NC(=O)[C@H](Cc1ccc(O)cc1)NC(=O)[C@H](CO)NC(=O)[C@H](Cc1c[nH]c2ccccc12)NC(=O)[C@H](Cc1c[nH]cn1)NC(=O)[C@@H]1CCC(=O)N1 |  | 12.35
4 | 15.1 mL/min/kg | CCNC(=O)[C@@H]1CCCN1C(=O)[C@H](CCCN=C(N)N)NC(=O)[C@H](CC(C)C)NC(=O)[C@@H](Cc1c[nH]c2ccccc12)NC(=O)[C@H](Cc1ccc(O)cc1)NC(=O)[C@H](CO)NC(=O)[C@H](Cc1cccc2ccccc12)N(C)C(=O)[C@H](Cc1c[nH]cn1)NC(=O)[C@@H]1CCC(=O)N1 |  | 8.35
5 | 11.1 mL/min/kg | CCNC(=O)[C@@H]1CCCN1C(=O)[C@H](CCCN=C(N)N)NC(=O)[C@H](CC(C)C)NC(=O)[C@@H](Cc1c[nH]c2ccccc12)NC(=O)[C@H](Cc1ccc(O)cc1)N(C)C(=O)[C@H](CO)NC(=O)[C@H](Cc1c[nH]c2ccccc12)NC(=O)[C@H](Cc1c[nH]cn1)NC(=O)[C@@H]1CCC(=O)N1 |  | 10.55
6 | 4.13 mL/min/kg | CC(C)C[C@H](NC(=O)[C@@H](Cc1ccc2ccccc2c1)NC(=O)[C@H](Cc1ccc(O)cc1)NC(=O)[C@H](CO)NC(=O)[C@H](Cc1c[nH]c2ccccc12)NC(=O)[C@H](Cc1c[nH]cn1)N(C)C(=O)[C@@H]1CCC(=O)N1)C(=O)N[C@@H](CCCN=C(N)N)C(=O)N1CCC[C@H]1C(=O)NCC(N)=O |  | 8.18
7 |  | CCNC(=O)[C@@H]1CCCN1C(=O)[C@H](CCCN=C(N)N)NC(=O)C(CC(C)C)NC(=O)C(CC(C)C)NC(=O)[C@H](Cc1ccc(O)cc1)NC(=O)[C@H](CO)NC(=O)[C@H](Cc1c[nH]c2ccccc12)NC(=O)[C@H](Cc1c[nH]cn1)N(C)C(=O)[C@@H]1CCC(=O)N1 (stereo in doubt) [listing 1 of 2 here] |  | 8.22
8 | 19.5 mL/min/kg | CCNC(=O)[C@@H]1CCCN1C(=O)[C@H](CCCNC(=N)N)NC(=O)[C@H](CC(C)C)N(C)C(=O)[C@@H](Cc1c[nH]c2ccccc12)NC(=O)[C@H](Cc1ccc(O)cc1)NC(=O)[C@H](CO)NC(=O)[C@H](Cc1c[nH]c2ccccc12)NC(=O)[C@H](Cc1c[nH]cn1)NC(=O)[C@@H]1CCC(=O)N1 [LUTRELIN] |  | 10.7
9 |  | CCNC(=O)[C@@H]1CCCN1C(=O)[C@H](CCCN=C(N)N)NC(=O)[C@H](CC(C)C)NC(=O)[C@@H](CC(C)C)NC(=O)[C@H](Cc1ccc(O)cc1)N(C)C(=O)[C@H](CO)NC(=O)[C@H](Cc1c[nH]c2ccccc12)NC(=O)[C@H](Cc1c[nH]cn1)NC(=O)[C@@H]1CCC(=O)N1 | 42 min | 
10 |  | CC(C)C[C@H](NC(=O)[C@@H](Cc1ccc2ccccc2c1)NC(=O)[C@H](Cc1ccc(O)cc1)NC(=O)[C@H](CO)NC(=O)[C@H](Cc1c[nH]c2ccccc12)NC(=O)[C@H](Cc1ccccc1)NC(=O)[C@@H]1CCC(=O)N1)C(=O)N[C@@H](CCCN=C(N)N)C(=O)N1CCC[C@H]1C(=O)NCC(N)=O |  | 10.23
11 | 19.9 mL/min/kg | CCNC(=O)[C@@H]1CCCN1C(=O)[C@H](CCCN=C(N)N)NC(=O)[C@H](CC(C)C)NC(=O)[C@@H](Cc1c[nH]c2ccccc12)NC(=O)[C@H](Cc1ccc(O)cc1)NC(=O)[C@H](CO)N(C)C(=O)[C@H](Cc1c[nH]c2ccccc12)NC(=O)[C@H](Cc1cnc[nH]1)NC(=O)[C@@H]1CCC(=O)N1 |  | 
12 |  | CC(C)C[C@H](NC(=O)[C@@H](Cc1ccc2ccccc2c1)N(C)C(=O)[C@H](Cc1ccc(O)cc1)NC(=O)[C@H](CO)NC(=O)[C@H](Cc1c[nH]c2ccccc12)NC(=O)[C@H](Cc1c[nH]cn1)NC(=O)[C@@H]1CCC(=O)N1)C(=O)N[C@@H](CCCN=C(N)N)C(=O)N1CCC[C@H]1C(=O)NCC(N)=O |  | 8.3
13 |  | CCNC(=O)[C@@H]1CCCN1C(=O)[C@H](CCCN=C(N)N)NC(=O)C(CC(C)C)NC(=O)C(CC(C)C)NC(=O)[C@H](Cc1ccc(O)cc1)NC(=O)[C@H](CO)NC(=O)[C@H](Cc1c[nH]c2ccccc12)NC(=O)[C@H](Cc1c[nH]cn1)N(C)C(=O)[C@@H]1CCC(=O)N1 (stereo in doubt) [listing 2 of 2 here] | 48 min | 
14 |  | CCNC(=O)[C@@H]1CCCN1C(=O)[C@H](CCCN=C(N)N)NC(=O)[C@H](CC(C)C)NC(=O)[C@@H](Cc1c[nH]c2ccccc12)NC(=O)[C@H](Cc1ccc(O)cc1)NC(=O)[C@H](CO)NC(=O)[C@H](Cc1cccc2ccccc12)NC(=O)[C@H](Cc1c[nH]cn1)NC(=O)[C@@H]1CCC(=O)N1 |  | 11.49
15 |  | CCNC(=O)[C@@H]1CCCN1C(=O)[C@H](CCCN=C(N)N)NC(=O)[C@H](CC(C)C)NC(=O)[C@@H](Cc1c[nH]c2ccccc12)NC(=O)[C@H](Cc1ccc(O)cc1)NC(=O)[C@H](CO)N(C)C(=O)[C@H](Cc1c[nH]c2ccccc12)NC(=O)[C@H](Cc1c[nH]cn1)NC(=O)[C@@H]1CCC(=O)N1 | 39.1 min | 
16 | 34.3 mL/min/kg | CCNC(=O)[C@@H]1CCCN1C(=O)[C@H](CCCNC(=N)N)NC(=O)[C@H](CC(C)C)NC(=O)[C@@H](Cc1c[nH]c2ccccc12)NC(=O)[C@H](Cc1ccc(O)cc1)NC(=O)[C@H](CO)NC(=O)[C@H](Cc1c[nH]c2ccccc12)NC(=O)[C@H](Cc1c[nH]cn1)NC(=O)[C@@H]1CCC(=O)N1 [DESLORELIN] |  | 11.33
17 |  | CC(C)C[C@H](NC(=O)[C@@H](Cc1ccc2ccccc2c1)NC(=O)[C@H](Cc1ccc(O)cc1)NC(=O)[C@H](CO)NC(=O)[C@H](Cc1cccc2ccccc12)NC(=O)[C@H](Cc1c[nH]cn1)NC(=O)[C@@H]1CCC(=O)N1)C(=O)N[C@@H](CCCN=C(N)N)C(=O)N1CCC[C@H]1C(=O)NCC(N)=O |  | 11.55
18 |  | CC(C)C[C@H](NC(=O)[C@@H](Cc1ccc2ccccc2c1)NC(=O)[C@H](Cc1ccc(O)cc1)NC(=O)[C@H](CO)NC(=O)[C@H](Cc1cccc2ccccc12)N(C)C(=O)[C@H](Cc1c[nH]cn1)NC(=O)[C@@H]1CCC(=O)N1)C(=O)N[C@@H](CCCN=C(N)N)C(=O)N1CCC[C@H]1C(=O)NCC(N)=O |  | 8.7
19 | 3.55 mL/min/kg | CC(C)C[C@H](NC(=O)[C@@H](Cc1ccc2ccccc2c1)NC(=O)[C@H](Cc1ccc(O)cc1)NC(=O)[C@H](CO)NC(=O)[C@H](Cc1c[nH]c2ccccc12)NC(=O)[C@H](Cc1c[nH]cn1)NC(=O)[C@@H]1CCC(=O)N1)C(=O)N[C@@H](CCCN=C(N)N)C(=O)N1CCC[C@H]1C(=O)N(C)CC(N)=O |  | 11.87
20 | 25 mL/min/kg | CCNC(=O)[C@@H]1CCCN1C(=O)[C@H](CCCN=C(N)N)N(C)C(=O)[C@H](CC(C)C)NC(=O)[C@@H](Cc1c[nH]c2ccccc12)NC(=O)[C@H](Cc1ccc(O)cc1)NC(=O)[C@H](CO)NC(=O)[C@H](Cc1c[nH]c2ccccc12)NC(=O)[C@H](Cc1c[nH]cn1)NC(=O)[C@@H]1CCC(=O)N1 |  | 9.35
